≈ marks a conversion by molar mass, not a printed value. Calls of active or inactive are those of the source. The calls are words filed in the database; no cut-off is given here.
What was measured:
Escherichia coli = assay: Antibacterial activity against beta-lactam resistant Escherichia coli BAA 2326 assessed as zone of inhibition by disc diffusion method; type: functional
Staphylococcus aureus [1] = assay: Antibiofilm activity against methicillin-resistant Staphylococcus aureus assessed as disruption of preformed biofilm at 1 to 5 times of MIC incubated for 20 hrs by crystal violet staining based assay; type: functional, organism-based
Staphylococcus aureus [2] = assay: Synergistic antibacterial activity against methicillin-resistant Staphylococcus aureus ATCC 43300 in presence of vancomycin by disc diffusion method; type: functional, organism-based
Staphylococcus aureus [3] = assay: Antibacterial activity against vancomycin-intermediate resistant Staphylococcus aureus Mu50 ATCC 700699 assessed as bacterial growth inhibition incubated for 20 hrs by broth dilution method; type: functional
Procedure, shortened: (§1)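 Broth microdilution: 0.5 McFarland suspension from an overnight culture, diluted 1:100 in cation-adjusted Mueller Hinton broth (CAMHB), given serial dilutions of test agent for 20 h at 37 °C. MIC is the lowest concentration with no visible growth.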

Staphylococcus aureus [4] = assay: Antibacterial activity against methicillin-susceptible Staphylococcus aureus ATCC 25923 assessed as bacterial growth inhibition incubated for 20 hrs by broth dilution method; type: functional; procedure, shortened: as §1
Staphylococcus aureus [5] = assay: Antibacterial activity against community acquired methicillin-resistant Staphylococcus aureus BAA 1747 assessed as zone of inhibition by disc diffusion method; type: functional
Staphylococcus aureus [6] = assay: Antibacterial activity against heterogeneous vancomycin-intermediate resistant Staphylococcus aureus Mu3 ATCC 700698 assessed as zone of inhibition by disc diffusion method; type: functional
Staphylococcus aureus [7] = assay: Antibacterial activity against methicillin-resistant Staphylococcus aureus ATCC 43300 assessed as bacterial growth inhibition incubated for 20 hrs by broth dilution method; type: functional; procedure, shortened: as §1
Staphylococcus aureus [8] = assay: Induction of intracellular oxidant species generation in Staphylococcus aureus ATCC 25923 by DCFH-DA dye based fluorescence assay; type: functional, organism-based
Procedure, shortened: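 OD600 1.5 suspension of S. aureus […] in HBSS given agent (from 2 or 10 mM stock), DMSO or water, then DCFH diacetate from a 100 μM stock in DMSO. Intracellular oxidation read by fluorescence (ex 485, em 535 nm).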

Staphylococcus aureus [9] = assay: Antibacterial activity against vancomycin-intermediate resistant Staphylococcus aureus Mu50 ATCC 700699 assessed as bacterial growth inhibition by measuring fold increase in MIC between 5 to 7 passages by broth dilution method; type: functional
Staphylococcus aureus [10] = assay: Antibacterial activity against methicillin-susceptible Staphylococcus aureus ATCC 25923 assessed as inhibition of bacterial growth at 1 to 2 times of MIC after 20 hrs; type: functional, organism-based
Staphylococcus aureus [11] = assay: Bactericidal activity against methicillin-resistant Staphylococcus aureus ATCC 43300 assessed as bacterial killing incubated for over night; type: functional
Procedure, shortened: (§2)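 For MBC, 5 μL from each well was spotted on agar and incubated overnight; MBC is the lowest concentration with no visible growth. Ratio taken as MBC over MIC.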

Staphylococcus aureus [12] = assay: Antibacterial activity against vancomycin-intermediate resistant Staphylococcus aureus Mu50 ATCC 700699 assessed as zone of inhibition by disc diffusion method; type: functional
Enterobacter cloacae = assay: Antibacterial activity against Enterobacter cloacae ATCC 23355 assessed as zone of inhibition by disc diffusion method; type: functional
Staphylococcus aureus [13] = assay: Bacteriostatic activity against methicillin-susceptible Staphylococcus aureus ATCC 25923 assessed as reduction in colony forming unit at 1 times of MIC measured up to 4 hrs by time kill assay; type: functional, organism-based; settings: time hrs <=4
Procedure, shortened: (§3)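 Time-kill: a 1:100 dilution of 0.5 McFarland S. aureus […] suspension was exposed to 0, 1 and 4× MIC. At 0, 1, 2 and 4 h, samples were serially diluted in PBS and plated on MHA. CFU were counted after 30 h incubation.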

Staphylococcus aureus [14] = assay: Bacteriostatic activity against methicillin-susceptible Staphylococcus aureus ATCC 25923 assessed as reduction in colony forming unit at 4 times of MIC measured up to 4 hrs by time kill assay; type: functional, organism-based; procedure, shortened: as §3
Enterococcus faecium = assay: Antibacterial activity against vancomycin-resistant Enterococcus faecium ATCC 700221 assessed as zone of inhibition by disc diffusion method; type: functional
Staphylococcus aureus [15] = assay: Ratio of MBC to MIC against methicillin-resistant Staphylococcus aureus ATCC 43300; type: functional; procedure, shortened: as §2
[16] = tested on: Staphylococcus epidermidis; assay: Antibacterial activity against Staphylococcus epidermidis ATCC 14990 assessed as zone of inhibition by disc diffusion method; type: functional
Acinetobacter baumannii = assay: Antibacterial activity against Acinetobacter baumannii ATCC 19606 assessed as zone of inhibition by disc diffusion method; type: functional
Staphylococcus aureus [17] = assay: Antibacterial activity against vancomycin-resistant Staphylococcus aureus HIP11714 assessed as bacterial growth inhibition by measuring fold increase in MIC between 5 to 7 passages by broth dilution method; type: functional
Staphylococcus aureus [18] = assay: Bactericidal activity against vancomycin-intermediate resistant Staphylococcus aureus Mu50 ATCC 700699 assessed as bacterial killing incubated for over night; type: functional; procedure, shortened: as §2
HepG2 = assay: Cytotoxicity against human HepG2 cells assessed as reduction in cell viability after 72 hrs by MTT assay; type: cell-based; settings: HepG2, 72 h
Procedure, shortened: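 MTT viability: MDA-MB-231 and HepG2 cells (kept in DMEM with 10% FBS) were seeded at 5000/well and allowed to adhere overnight. They were exposed to 0.001–100 μM for 72 h, then given MTT 1 mg/mL in PBS pH 7.4 for 2 h. Formazan was dissolved in DMSO and A570 read. IC50 was taken from dose-response curves.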

Staphylococcus aureus [19] = assay: Ratio of MBC to MIC against methicillin-susceptible Staphylococcus aureus ATCC 25923; type: functional; procedure, shortened: as §2
Enterococcus faecalis = assay: Antibacterial activity against vancomycin-susceptible Enterococcus faecalis ATCC 29212 assessed as zone of inhibition by disc diffusion method; type: functional
Staphylococcus aureus [20] = assay: Disruption of membrane potential in Staphylococcus aureus at 3 to 30 uM by DiOC2(3) probe based flow cytometric analysis; type: functional, organism-based; settings: dose 3-30 µM, TDE = time-dependent effect
Procedure, shortened: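 An overnight S. aureus culture was diluted 1:100 in LB, shaken 2 h at 37 °C, then diluted to a final 1:200. Cells were treated with 3–30 μM, DMSO 2% vehicle or CCCP at 37 °C with shaking. At 15 and 30 min, samples were stained 20 min with DiOC2(3). Flow cytometry used ex 488 nm, green 530/30 and red 585/42, reported as red/green ratio (mean ± SEM).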

Staphylococcus aureus [21] = assay: Antibacterial activity against vancomycin-intermediate Staphylococcus aureus clinical isolate 12 assessed as bacterial growth inhibition after 20 hrs by broth microdilution assay; type: functional; procedure, shortened: as §1
Staphylococcus aureus [22] = assay: Induction of membrane permeabilization in methicillin-susceptible Staphylococcus aureus ATCC 25923 assessed as cell viability at 1 to 5 times of MIC incubated for 5 mins by SYTO9 and PI staining based fluorescence assay; type: functional, organism-based
Procedure, shortened: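 S. aureus […] was grown to OD600 0.4 in LB, washed with PBS and resuspended in 100 mM potassium phosphate pH 7.0 with 5 mM MgSO4. […] Controls were DMSO 5% and nisin 25 μg/mL. SYTO 9/propidium iodide staining ran 15 min at r.t. in the dark, and the green/red ratio (ex 485; em 535/595 nm) was read. Data are mean ± SEM, n = 3.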

Staphylococcus aureus [23] = assay: Bactericidal activity against heterogeneous vancomycin-intermediate Staphylococcus aureus Mu3 ATCC 700698 assessed as bacterial killing incubated for over night; type: functional; procedure, shortened: as §2
Staphylococcus aureus [24] = assay: Antibacterial activity against vancomycin-resistant Staphylococcus aureus clinical isolate 10 assessed as bacterial growth inhibition after 20 hrs by broth microdilution assay; type: functional; procedure, shortened: as §1

In the case of `CCCCCCCCSSc1ccccn1`, the “diameter of the inhibition zone (DIZ)” value (Escherichia coli) is reported as 0 mm, the Activity (Staphylococcus aureus [1]) is reported as “Dose-dependent effect” and the Activity (Staphylococcus aureus [2]) is reported as “Active”. For the same molecule, the MIC (Staphylococcus aureus [3]) was 3.13 µM (≈ 0.8 µg/mL), the MIC (Staphylococcus aureus [4]) was 12.5 µM (≈ 3.19 µg/mL) and the “diameter of the inhibition zone (DIZ)” value (Staphylococcus aureus [5]) was 30 mm. The “diameter of the inhibition zone (DIZ)” value (Staphylococcus aureus [6]) was 37 mm, the MIC (Staphylococcus aureus [7]) was 6.25 µM (≈ 1.6 µg/mL) and the Activity (Staphylococcus aureus [8]) was “Active”. For the same molecule, the “fold change (FC)” value (Staphylococcus aureus [9]) was greater than 2, the Activity (Staphylococcus aureus [10]) was “Active” and the MBC (Staphylococcus aureus [11]) was greater than 50 µM. For the same molecule, the “diameter of the inhibition zone (DIZ)” value (Staphylococcus aureus [12]) was 43 mm, the “diameter of the inhibition zone (DIZ)” value (Enterobacter cloacae) was 0 mm and the Activity (Staphylococcus aureus [13]) was “Active”. For the same molecule, the Activity (Staphylococcus aureus [14]) was “Active”, the “diameter of the inhibition zone (DIZ)” value (Enterococcus faecium) was 12 mm and the Ratio (Staphylococcus aureus [15]) was greater than 8. For the same molecule, the “diameter of the inhibition zone (DIZ)” value [16] was 46 mm, the “diameter of the inhibition zone (DIZ)” value (Acinetobacter baumannii) was 0 mm and the “fold change (FC)” value (Staphylococcus aureus [17]) was greater than 2. The MBC (Staphylococcus aureus [18]) was 25 µM (≈ 6.39 µg/mL), the IC50 (HepG2) was no less than 100 µM and the Ratio (Staphylococcus aureus [19]) was greater than 4. The “diameter of the inhibition zone (DIZ)” value (Enterococcus faecalis) was 12 mm, the Activity (Staphylococcus aureus [20]) was “Tde” and the MIC50 (Staphylococcus aureus [21]) was 12.5 µM (≈ 3.19 µg/mL). The MIC90 (Staphylococcus aureus [21]) was 12.5 µM (≈ 3.19 µg/mL), the Activity (Staphylococcus aureus [22]) was “inactive” and the MBC (Staphylococcus aureus [23]) was greater than 50 µM. It also gave an MIC50 (Staphylococcus aureus [24]) of 6.25 µM (≈ 1.6 µg/mL) and an MIC90 (Staphylococcus aureus [24]) of 12.5 µM (≈ 3.19 µg/mL).

Source: ChEMBL document CHEMBL4715813, “Allicin-inspired pyridyl disulfides as antimicrobial agents for multidrug-resistant Staphylococcus aureus” (Eur J Med Chem, 2018)
